The results in this text go back to ChEMBL document CHEMBL1142961, “Novel selective inhibitors of the zinc plasmodial aminopeptidase PfA-M1 as potential antimalarial agents” (J Med Chem, 2007).

Data set [1] concerns the target T1, Aminopeptidase N (Plasmodium falciparum FcB1/Columbia) (UniProt O96935).
T1 sequence (whole entry): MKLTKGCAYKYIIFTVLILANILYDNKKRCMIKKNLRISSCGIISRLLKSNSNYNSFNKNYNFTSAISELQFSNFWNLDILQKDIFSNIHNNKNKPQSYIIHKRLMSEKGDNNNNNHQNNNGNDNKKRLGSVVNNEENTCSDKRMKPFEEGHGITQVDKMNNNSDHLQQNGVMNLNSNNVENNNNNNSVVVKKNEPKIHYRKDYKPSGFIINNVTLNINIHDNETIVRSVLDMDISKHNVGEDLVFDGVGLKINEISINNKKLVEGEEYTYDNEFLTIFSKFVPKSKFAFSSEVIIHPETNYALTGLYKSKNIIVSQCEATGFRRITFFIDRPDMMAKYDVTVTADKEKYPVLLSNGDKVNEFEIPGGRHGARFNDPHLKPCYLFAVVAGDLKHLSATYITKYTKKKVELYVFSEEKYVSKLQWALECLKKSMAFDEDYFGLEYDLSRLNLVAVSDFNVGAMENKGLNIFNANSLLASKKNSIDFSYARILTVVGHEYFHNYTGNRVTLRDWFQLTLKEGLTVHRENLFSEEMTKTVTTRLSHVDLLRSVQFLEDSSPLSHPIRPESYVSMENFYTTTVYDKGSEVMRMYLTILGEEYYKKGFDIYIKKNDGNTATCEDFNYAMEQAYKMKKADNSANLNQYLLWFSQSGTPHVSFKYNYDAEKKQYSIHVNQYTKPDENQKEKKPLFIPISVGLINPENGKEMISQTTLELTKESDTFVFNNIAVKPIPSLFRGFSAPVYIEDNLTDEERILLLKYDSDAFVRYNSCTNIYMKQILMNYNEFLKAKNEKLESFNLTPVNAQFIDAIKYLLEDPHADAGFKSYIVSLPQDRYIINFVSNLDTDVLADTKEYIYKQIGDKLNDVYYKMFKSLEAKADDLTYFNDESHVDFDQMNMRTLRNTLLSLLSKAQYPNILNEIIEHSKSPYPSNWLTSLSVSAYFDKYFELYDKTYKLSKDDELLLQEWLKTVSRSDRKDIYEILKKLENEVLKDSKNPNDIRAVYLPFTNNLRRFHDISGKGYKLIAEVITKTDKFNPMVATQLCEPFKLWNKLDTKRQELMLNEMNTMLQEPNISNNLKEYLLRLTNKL
The experiment in a line: Inhibition of Plasmodium falciparum FcB1 M1 aminopeptidase at 10 uM. The method, boiled down: (§1)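 Native enzyme purified from P. falciparum FcB1, diluted 10-fold in 25 mM Tris-HCl pH 7.4. Preincubated with inhibitor for 10 min at room temperature, then Leu-pNA substrate added (0.3 mM stock, Km 0.099 mM). Kinetics followed at 405 nm at room temperature. Initial velocities normalized to a no-inhibitor control. Single-point screen at 10 µM; IC50 from velocity versus inhibitor concentration curves. Bestatin used as reference.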

Data set [2] deals with T2, Aminopeptidase N (Plasmodium falciparum FcB1/Columbia, UniProt O96935).
T2 sequence (O96935 whole entry): T1 sequence (whole entry)
The experiment in a line: Inhibition of Plasmodium falciparum FcB1 M1 aminopeptidase. The method, boiled down: as §1

The target in data set [3] is T3, Aminopeptidase N (Sus scrofa) (UniProt P15145).
T3 sequence (whole entry): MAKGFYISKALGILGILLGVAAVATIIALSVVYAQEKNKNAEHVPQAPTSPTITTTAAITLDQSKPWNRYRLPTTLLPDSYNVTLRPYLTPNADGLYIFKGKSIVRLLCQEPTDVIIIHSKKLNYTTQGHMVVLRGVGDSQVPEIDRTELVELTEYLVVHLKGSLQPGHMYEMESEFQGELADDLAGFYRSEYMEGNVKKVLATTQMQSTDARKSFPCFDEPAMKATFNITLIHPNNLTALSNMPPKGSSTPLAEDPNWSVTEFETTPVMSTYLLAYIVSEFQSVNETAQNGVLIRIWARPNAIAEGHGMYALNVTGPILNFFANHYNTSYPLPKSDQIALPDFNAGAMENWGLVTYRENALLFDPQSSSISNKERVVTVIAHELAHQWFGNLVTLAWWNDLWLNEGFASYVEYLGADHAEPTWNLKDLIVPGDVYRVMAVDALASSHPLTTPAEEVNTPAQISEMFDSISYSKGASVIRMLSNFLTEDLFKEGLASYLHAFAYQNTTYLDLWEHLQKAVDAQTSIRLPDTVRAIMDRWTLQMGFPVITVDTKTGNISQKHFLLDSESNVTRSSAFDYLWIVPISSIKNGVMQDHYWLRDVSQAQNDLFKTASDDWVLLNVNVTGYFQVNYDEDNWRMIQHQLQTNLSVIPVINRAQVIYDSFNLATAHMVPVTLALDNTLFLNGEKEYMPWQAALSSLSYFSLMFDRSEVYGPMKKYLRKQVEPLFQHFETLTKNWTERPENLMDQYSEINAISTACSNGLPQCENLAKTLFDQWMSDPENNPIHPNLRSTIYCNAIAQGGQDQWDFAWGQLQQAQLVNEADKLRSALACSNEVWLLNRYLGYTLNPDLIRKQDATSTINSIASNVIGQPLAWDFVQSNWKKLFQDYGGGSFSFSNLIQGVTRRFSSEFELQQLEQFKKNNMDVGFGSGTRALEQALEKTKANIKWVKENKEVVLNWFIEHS
The experiment in a line: Inhibition of pig kidney microsomal APN at 10 uM. The method, boiled down: (§2)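 Porcine kidney microsomal APN (ammonium sulfate suspension) diluted 600-fold in 25 mM Tris-HCl pH 7.4. Preincubated with inhibitor for 10 min at room temperature, then Leu-pNA added (0.3 mM stock). Hydrolysis followed at 405 nm at room temperature. Rates normalized to a no-inhibitor control. Single point at 10 µM; IC50 from concentration-velocity curves. Bestatin used as reference.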

The target in data set [4] is T4, Aminopeptidase N (Sus scrofa, UniProt P15145).
T4 sequence (P15145 whole entry): T3 sequence (whole entry)
The data set can be described thus: Inhibition of pig kidney microsomal APN. The method, boiled down: as §2

Data set [5] in a line: Stability in Zucker FA/FA rat plasma at 37degC. Conditions: read-out: Stability (converted). It is filed as ADME, organism-based. The method, boiled down: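 Compound at 100 µM final in male Zucker FA/FA rat plasma, stirred at 37 °C. Samples taken from 0 to 96 h, acidified with 0.14 M phosphoric acid and spiked with internal standard. Extracted three times with AcOEt and quantified by LC-MS-MS (MRM). Half-life derived.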

Data set [6] can be described thus: Solubility at pH 7.4. Format: physicochemical. The following applies: buffer. The method, boiled down:
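10 mM DMSO stock diluted 50-fold into PBS pH 7.4 or MeOH. Shaken for 24 h at room temperature, centrifuged and filtered at 0.45 µm. Analysed by LC-MS-MS; solubility taken as the PBS/MeOH mass-signal area ratio.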

Data set [7] in a line: Distribution coefficient, log D at pH 7.4. Format: physicochemical. Conditions: octanol/water. The procedure, abridged:
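10 mM DMSO stock added to 1:1 octanol/PBS pH 7.4 and shaken for 2 h at room temperature. Phases separated and each quantified by LC-MS-MS. Log D taken as the log of the octanol/PBS concentration ratio from mass signals.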

The nature of data set [8]: Selectivity ratio, IC50 for pig APN /IC50 for Plasmodium falciparum FcB1 M1. The procedure, abridged:
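Ratio of IC50 values (APN/PfA-M1) from two parallel assays: native PfA-M1 purified from P. falciparum FcB1 (diluted 10-fold) and porcine kidney microsomal APN (diluted 600-fold), both in 25 mM Tris-HCl pH 7.4. Enzyme was preincubated 10 min at room temperature with inhibitor, then Leu-pNA added (0.3 mM solution). Kinetics were read at 405 nm, initial velocities normalized to no-inhibitor controls, and IC50 was taken from velocity–concentration plots.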

For data set [9], the system named is Plasmodium falciparum. The experiment in a line: Antimalarial activity against chloroquine-resistant Plasmodium falciparum FcB1. It is filed as functional, organism-based. The procedure, abridged:
(§3)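 Asexual P. falciparum kept continuously on human erythrocytes; modified semiautomated microdilution method. Serially diluted drug added to asynchronous cultures (0.5% parasitemia, 1% final hematocrit) for 24 h at 37 °C, then [3H]hypoxanthine added per well. Growth inhibition from incorporated radioactivity relative to drug-free control on the same plate; IC50 from concentration-response curve, mean of three independent experiments.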

The subject of data set [10] is Plasmodium falciparum. The experiment in a line: Antimalarial activity against chloroquine-sensitive Plasmodium falciparum F32. Format: functional, organism-based. The procedure, abridged: as §3

A value given as a limit tells only on which side of the number the result lay.

With `O=C(NO)C(Cc1ccccc1)C(=O)NCc1ccc(F)cc1` (stereo not given), the inhibition (commonly the change of the read-out against control, counted positive when it falls) in data set [1] stood at 91%; in data set [3] it was 72%. The IC50 – broadly, the concentration that inhibits the measured activity by half – was determined as 27 nM in data set [2], 3.62 µM in data set [4], 59 µM in [9] and 57 µM in data set [10]. Besides, the half-life in data set [5] was 45 min. Moreover, in data set [6], the solubility (as a rule, the concentration that dissolves in the medium under given conditions) is greater than 200 µM. For the same molecule, the logD (as a rule, the decadic logarithm of the distribution of all forms, ionised or not, between an organic phase and buffer at a given pH) in [7] stood at 1.2. In addition, in data set [8], the Ratio IC50 turned out to be 134.
